# Measured values: ChEMBL document CHEMBL4402600, “Discovery of a Dual Tubulin Polymerization and Cell Division Cycle 20 Homologue Inhibitor via Structural Modification on Apcin” (J Med Chem, 2020)
# Calls of active or inactive are those of the source. No cut-off for these calls is given here.
# Assays:
# MCF7 = assay: Cytotoxicity in human MCF7 cells assessed as reduction in cell viability incubated for 48 hrs by MTT assay; type: functional, cell-based; conditions: MCF7, 48 h
# How it was run: (§1)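 Cells grown at 37°C, 5% CO₂ (HepG2, OVCAR-3, Caov-3 in DMEM + 10% FBS; A549, HeLa, A375, MCF-7 in RPMI 1640 + 10% FBS). Seeded at 4-5×10³/well in triplicate, adhered overnight, exposed to 0.03–300 μM (DMSO <0.1%) for 48 h. MTT added for 4 h, formazan dissolved in DMSO, absorbance read. IC50 from dose–response curves, mean ± SD of at least three independent experiments.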
# A-375 = assay: Cytotoxicity in human A375 cells assessed as reduction in cell viability incubated for 48 hrs by MTT assay; type: functional, cell-based; conditions: A-375, 48 h; how it was run: as §1
# A549 = assay: Cytotoxicity in human A549 cells assessed as reduction in cell viability incubated for 48 hrs by MTT assay; type: functional, cell-based; conditions: A549, 48 h; how it was run: as §1
# HepG2 [1] = assay: Cytotoxicity in human HepG2 cells assessed as reduction in cell viability incubated for 48 hrs by MTT assay; type: functional, cell-based; conditions: HepG2, 48 h; how it was run: as §1
# HeLa = assay: Cytotoxicity in human HeLa cells assessed as reduction in cell viability incubated for 48 hrs by MTT assay; type: functional, cell-based; how it was run: as §1
# Caov-3 cell line = assay: Cytotoxicity in human Caov3 cells assessed as reduction in cell viability incubated for 48 hrs by MTT assay; type: functional, cell-based; conditions: Caov-3, 48 h; how it was run: as §1
# [2] = target: T1, Cell division cycle protein 20 homolog (Homo sapiens, UniProt Q12834); assay: Binding affinity to CDC20 (unknown origin) by SPR analysis
# How it was run: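 Recombinant human Cdc20 (>95% pure) coupled by EDC/NHS to an acid-coupling chip; PBS pH 7.4 running buffer. Compounds injected as a gradient dilution series starting at 200 μM, 120-140 s association, 160 s dissociation. Steady-state values plotted against concentration; K_D from a one-to-one / single-site model.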
# [3] = target: T1, Cell division cycle protein 20 homolog; assay: Inhibition of CDC20 in human HepG2 cells assessed as increase in Bim protein levels at 30 uM incubated for 48 hrs by Western blot Analysis; type: cell-based
# How it was run: (§2)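 HepG2 lysates in RIPA buffer with protease/phosphatase inhibitors; 25 μg protein by SDS-PAGE/PVDF, blocked in 5% milk/TBST, primary antibodies overnight at 4°C (Cyclin A2, Cyclin B1, Bim, Aurora A, Skp2), HRP secondary 1 h at room temperature, ECL; bands quantified by densitometry.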
# [4] = target: T1, Cell division cycle protein 20 homolog; assay: Inhibition of CDC20 in human HepG2 cells assessed as decrease in cyclin B degradation at 30 uM incubated for 48 hrs by Western blot Analysis; type: cell-based; how it was run: as §2
# [5] = target: Fizzy-related protein homolog (Homo sapiens) (UniProt Q9UM11); assay: Inhibition of CDH1 in human HepG2 cells assessed as effect on Aurora A protein expression at 30 uM incubated for 48 hrs by Western blot Analysis; type: cell-based; how it was run: as §2
# [6] = target: Fizzy-related protein homolog (Homo sapiens) (UniProt Q9UM11); assay: Inhibition of CDH1 in human HepG2 cells assessed as effect on Skp2 protein expression at 30 uM incubated for 48 hrs by Western blot Analysis; type: cell-based; how it was run: as §2
# [7] = target: T1, Cell division cycle protein 20 homolog; assay: Inhibition of CDC20 in human HepG2 cells assessed as increase in stability of Bim protein at 30 uM measured after 2 to 8 hrs by Western blot Analysis; type: cell-based
# How it was run: (§3)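 Time course in HepG2: cyclin B1, Aurora A, Bim and cleaved PARP examined by Western blot at 1, 2, 4, 8 and 12 h after adding 30 μM compound; lysis in RIPA with inhibitors, 25 μg protein per lane, ECL detection.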
# [8] = target: T1, Cell division cycle protein 20 homolog; assay: Inhibition of CDC20 in human HepG2 cells assessed as increase in stability of cyclin B1 protein at 30 uM measured after 2 to 8 hrs by Western blot Analysis; type: cell-based; how it was run: as §3
# [9] = target: T1, Cell division cycle protein 20 homolog; assay: Inhibition of CDC20 in human HepG2 cells assessed as increase in Aurora A protein degradation at 30 uM measured after 1 to 12 hrs by Western blot analysis; type: cell-based; how it was run: as §3
# HepG2 [10] = assay: Inhibition of mitotic exit in human HepG2 cells assessed as increase in nuclear phosphohistone H3 levels incubated for 48 hrs by immunofluorescence assay; type: functional, cell-based
# How it was run: (§4)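 HepG2 seeded at 4×10³/well, overnight adhesion, treated 48 h. Fixed 15 min in 4% formaldehyde, permeabilized with Triton X-100, BSA-blocked, anti-phospho-histone H3 (Ser10) at 4°C overnight, fluorescent anti-rabbit secondary, DAPI counterstain. Fluorescence read relative to DMSO control; PHH3-positive cells counted in random fields as % of total. At least two experiments.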
# HepG2 [11] = assay: Inhibition of mitotic exit in human HepG2 cells assessed as increase in nuclear phosphohistone H3 levels at 30 uM incubated for 48 hrs by immunofluorescence assay relative to control; type: functional; design: scale not given: the % may be the effect or the level left; how it was run: as §4
# HepG2 [12] = assay: Inhibition of mitotic exit in human HepG2 cells assessed as increase in nuclear phosphohistone H3 levels at 3 to 30 uM incubated for 48 hrs by Western blot analysis relative to control; type: functional, cell-based
# HepG2 [13] = assay: Induction of apoptosis in human HepG2 cells assessed as increase in cleaved PARP level at 3 to 30 uM incubated for 48 hrs by Western blot analysis; type: functional, cell-based
# How it was run: (§5)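 HepG2 cells treated 48 h. Lysates in RIPA buffer with protease/phosphatase inhibitors; 25 μg protein run on SDS-PAGE, transferred to PVDF, blocked in 5% milk/TBST, primary antibodies overnight at 4°C (caspase-3, cleaved caspase-3, cleaved PARP), HRP secondary 1 h at room temperature, ECL detection; densitometry quantified.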
# HepG2 [14] = assay: Induction of apoptosis in human HepG2 cells assessed as increase in cleaved caspase-3 level at 3 to 30 uM incubated for 48 hrs by Western blot analysis; type: functional, cell-based; how it was run: as §5
# HepG2 [15] = assay: Induction of apoptosis in human HepG2 cells assessed as viable cells level at 100 uM incubated for 24 hrs by Annexin V-FITC/PI staining based flow cytometry (reference value: 89.38%); type: functional
# HepG2 [16] = assay: Induction of apoptosis in human HepG2 cells assessed as early apoptotic cells level at 100 uM incubated for 24 hrs by Annexin V-FITC/PI staining based flow cytometry (reference value: 4.02%); type: functional
# HepG2 [17] = assay: Induction of apoptosis in human HepG2 cells assessed as late apoptotic cells level at 100 uM incubated for 24 hrs by Annexin V-FITC/PI staining based flow cytometry (reference value: 5.12%); type: functional
# HepG2 [18] = assay: Induction of apoptosis in human HepG2 cells assessed as necrotic cells level at 100 uM incubated for 24 hrs by Annexin V-FITC/PI staining based flow cytometry (reference value: 1.48%); type: functional
# [19] = target: T1, Cell division cycle protein 20 homolog; assay: Inhibition of CDC20 in human HepG2 cells assessed as increase in stability of Bim protein at 30 uM measured after 1 to 12 hrs by Western blot Analysis
# OVCAR-3 = assay: Cytotoxicity in human OVCAR3 cells assessed as reduction in cell viability incubated for 48 hrs by MTT assay; type: functional, cell-based; conditions: OVCAR-3, 48 h; how it was run: as §1
# HepG2 [20] = assay: Inhibition of mitotic exit in human HepG2 cells assessed as increase in nuclear phosphohistone H3 levels at 100 uM incubated for 48 hrs by immunofluorescence assay relative to control; type: functional; design: scale not given: the % may be the effect or the level left; how it was run: as §4
# HepG2 [21] = assay: Inhibition of mitotic exit in human HepG2 cells assessed as increase in nuclear phosphohistone H3 levels at 0.03 to 0.3 uM incubated for 48 hrs by Western blot analysis relative to control; type: functional, cell-based
# Tubulin (Homo sapiens) [22] = target: T2, Tubulin (Homo sapiens) (UniProt P68371+Q9H4B7+P0DPH7+P68366+Q13509+Q71U36+P04350+Q3ZCM7+P07437+P68363+Q9BQE3+Q6PEY2+Q13885+Q9BVA1+Q9BUF5); assay: Inhibition of tubulin polymerization in human HepG2 cells assessed as disruption of microtubule organization in cytosol at 0.3 uM incubated for 48 hrs by immunofluorescent staining; type: cell-based
# How it was run: (§6)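 HepG2 treated 48 h (vehicle 0.1% DMSO; 0.3 μM paclitaxel reference). Fixed in formaldehyde, permeabilized with Triton X-100, BSA-blocked, anti-α-tubulin overnight at 4°C, fluorescent secondary, DAPI counterstain; imaged for microtubule network and chromosome morphology.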
# Tubulin (Homo sapiens) [23] = target: T2, Tubulin (Homo sapiens); assay: Inhibition of tubulin polymerization in human HepG2 cells assessed as condensed chromosome formation at 0.3 uM incubated for 48 hrs by immunofluorescent staining; type: cell-based; how it was run: as §6
# Tubulin (Sus scrofa) = Tubulin (Sus scrofa) (UniProt P02554+P02550); assay: Inhibition of porcine brain tubulin polymerization assessed as reduction in rate and extent of tubulin assembly measured at 37 degC every 30 secs for 60 mins by fluorescence based assay
# HepG2 [24] = assay: Induction of apoptosis in human HepG2 cells assessed as increase in cleaved PARP level at 0.03 to 0.3 uM incubated for 48 hrs by Western blot analysis; type: functional, cell-based; how it was run: as §5
# HepG2 [25] = assay: Induction of apoptosis in human HepG2 cells assessed as increase in cleaved caspase-3 level at 0.03 to 0.3 uM incubated for 48 hrs by Western blot analysis; type: functional, cell-based; how it was run: as §5
# HepG2 [26] = assay: Inhibition of cell migration in human HepG2 cells incubated for 48 hrs by wound healing assay; type: functional, cell-based
# How it was run: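 HepG2 seeded at 15×10⁴/well in triplicate overnight. Confluent monolayers scratched with a pipette tip, PBS-washed, medium with 0.3 μM compound added. Wounds photographed at 0, 24, 48, 72 h; wound area measured by image analysis. At least two separate experiments.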
# HepG2 [27] = assay: Inhibition of cell invasion in human HepG2 cells assessed as retardation of cell penetration through matrigel-coated membranes at 0.3 uM incubated for 48 hrs; type: functional, cell-based
# How it was run: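 HepG2 cells treated with compound or DMSO seeded in upper Transwell chamber in serum-free medium with Matrigel; complete medium in lower chamber. After 48 h at 37°C, 5% CO₂, invaded cells crystal-violet stained and photographed.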
# HepG2 [28] = assay: Induction of apoptosis in human HepG2 cells assessed as viable cells level at 0.3 uM incubated for 24 hrs by Annexin V-FITC/PI staining based flow cytometry (reference value: 89.38%); type: functional
# HepG2 [29] = assay: Induction of apoptosis in human HepG2 cells assessed as early apoptotic cells level at 0.3 uM incubated for 24 hrs by Annexin V-FITC/PI staining based flow cytometry (reference value: 4.02%); type: functional
# HepG2 [30] = assay: Induction of apoptosis in human HepG2 cells assessed as late apoptotic cells level at 0.3 uM incubated for 24 hrs by Annexin V-FITC/PI staining based flow cytometry (reference value: 5.12%); type: functional
# HepG2 [31] = assay: Induction of apoptosis in human HepG2 cells assessed as necrotic cells level at 0.3 uM incubated for 24 hrs by Annexin V-FITC/PI staining based flow cytometry (reference value: 1.48%); type: functional
# T1 sequence (Q12834 whole entry): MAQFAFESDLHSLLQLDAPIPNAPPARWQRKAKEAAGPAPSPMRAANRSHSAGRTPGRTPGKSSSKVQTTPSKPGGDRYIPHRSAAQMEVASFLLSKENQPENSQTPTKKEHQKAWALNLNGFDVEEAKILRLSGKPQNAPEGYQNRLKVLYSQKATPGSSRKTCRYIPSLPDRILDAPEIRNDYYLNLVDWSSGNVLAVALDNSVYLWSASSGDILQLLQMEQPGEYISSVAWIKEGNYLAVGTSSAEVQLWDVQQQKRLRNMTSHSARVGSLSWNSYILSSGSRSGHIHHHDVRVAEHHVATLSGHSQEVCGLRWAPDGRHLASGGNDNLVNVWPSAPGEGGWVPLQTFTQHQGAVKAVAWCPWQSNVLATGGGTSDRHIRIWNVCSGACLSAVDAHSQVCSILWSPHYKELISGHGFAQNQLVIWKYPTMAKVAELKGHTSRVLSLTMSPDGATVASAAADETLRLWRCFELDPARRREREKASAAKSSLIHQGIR
# Sequence of Fizzy-related protein homolog (Homo sapiens) (Q9UM11 whole entry): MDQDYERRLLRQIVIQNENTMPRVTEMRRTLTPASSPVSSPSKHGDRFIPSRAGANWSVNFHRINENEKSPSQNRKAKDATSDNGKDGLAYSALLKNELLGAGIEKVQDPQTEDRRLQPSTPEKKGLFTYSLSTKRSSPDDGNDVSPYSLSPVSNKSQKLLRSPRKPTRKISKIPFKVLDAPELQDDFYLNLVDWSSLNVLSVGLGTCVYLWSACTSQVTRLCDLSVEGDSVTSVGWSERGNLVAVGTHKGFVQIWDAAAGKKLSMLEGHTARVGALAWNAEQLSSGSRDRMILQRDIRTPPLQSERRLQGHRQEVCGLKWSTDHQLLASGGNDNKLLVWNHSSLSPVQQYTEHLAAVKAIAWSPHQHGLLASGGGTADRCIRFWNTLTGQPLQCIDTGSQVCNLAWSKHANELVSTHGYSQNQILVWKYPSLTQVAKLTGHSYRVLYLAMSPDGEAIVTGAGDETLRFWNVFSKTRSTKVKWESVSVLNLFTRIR
# Sequence of Tubulin (Sus scrofa) (P02550 whole entry, looked up): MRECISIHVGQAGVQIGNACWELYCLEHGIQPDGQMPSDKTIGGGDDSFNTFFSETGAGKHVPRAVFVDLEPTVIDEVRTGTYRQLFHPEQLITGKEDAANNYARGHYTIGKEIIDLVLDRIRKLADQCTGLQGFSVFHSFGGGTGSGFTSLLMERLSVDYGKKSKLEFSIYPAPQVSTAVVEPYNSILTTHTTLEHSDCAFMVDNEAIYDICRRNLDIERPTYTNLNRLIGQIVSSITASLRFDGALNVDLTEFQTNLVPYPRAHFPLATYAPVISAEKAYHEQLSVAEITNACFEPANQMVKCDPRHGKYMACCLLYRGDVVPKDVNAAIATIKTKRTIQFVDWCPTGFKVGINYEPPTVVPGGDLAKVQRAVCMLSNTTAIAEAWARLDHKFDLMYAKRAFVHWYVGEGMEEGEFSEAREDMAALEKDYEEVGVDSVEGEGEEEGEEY
# Sequence of Tubulin (Sus scrofa) (P02554 whole entry, looked up): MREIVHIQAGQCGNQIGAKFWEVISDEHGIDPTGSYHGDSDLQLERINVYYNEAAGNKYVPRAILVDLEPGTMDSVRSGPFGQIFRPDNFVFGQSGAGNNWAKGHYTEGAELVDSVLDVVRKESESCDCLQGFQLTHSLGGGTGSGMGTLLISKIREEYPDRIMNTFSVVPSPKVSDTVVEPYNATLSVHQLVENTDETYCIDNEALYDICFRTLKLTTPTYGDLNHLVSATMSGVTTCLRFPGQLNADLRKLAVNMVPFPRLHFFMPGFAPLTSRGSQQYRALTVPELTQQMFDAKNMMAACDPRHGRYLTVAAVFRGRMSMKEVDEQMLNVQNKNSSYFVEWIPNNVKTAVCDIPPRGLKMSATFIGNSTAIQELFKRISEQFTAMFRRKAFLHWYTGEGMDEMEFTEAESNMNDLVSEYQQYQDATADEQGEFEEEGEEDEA
compound,measurement,setting,value
Cc1ncc([N+](=O)[O-])n1CCOC(=O)NC(Nc1c(Cl)nc(N)nc1Cl)C(Cl)(Cl)Cl (stereo not drawn),IC50,MCF7,160 µM
same,IC50,A-375,34.2 µM
same,IC50,A549,56.5 µM
same,IC50,HepG2 [1],25.6 µM
same,IC50,HeLa,63.2 µM
same,IC50,Caov-3 cell line,110 µM
same,Kd,[2],49 µM
same,inhibition,[3],Active
same,inhibition,[4],Active
same,inhibition,[5],inactive
same,inhibition,[6],inactive
same,inhibition,[7],Active
same,inhibition,[8],Active
same,inhibition,[9],Active
same,Activity,HepG2 [10],Dose-dependent effect
same,Activity,HepG2 [11],6.9%
same,Activity,HepG2 [12],Active
same,Activity,HepG2 [13],Active
same,Activity,HepG2 [14],Active
same,Activity,HepG2 [15],64.34%
same,Activity,HepG2 [16],25.27%
same,Activity,HepG2 [17],9.31%
same,Activity,HepG2 [18],1.08%
same,inhibition,[19],inactive
Nc1nc(F)nc2c1ncn2C(NC(=O)OCCN1CCOCC1)C(Cl)(Cl)Cl (stereo not drawn),IC50,MCF7,0.2 µM
same,IC50,A-375,0.7 µM
same,IC50,A549,1.5 µM
same,IC50,HepG2 [1],0.6 µM
same,IC50,HeLa,0.3 µM
same,IC50,OVCAR-3,1.7 µM
same,IC50,Caov-3 cell line,1.5 µM
same,Kd,[2],119 µM
same,Activity,HepG2 [10],Dose-dependent effect
same,Activity,HepG2 [20],10%
same,Activity,HepG2 [21],Active
same,inhibition,Tubulin (Homo sapiens) [22],Active
same,inhibition,Tubulin (Homo sapiens) [23],Active
same,inhibition,Tubulin (Sus scrofa),Dose-dependent effect
same,Activity,HepG2 [24],Active
same,Activity,HepG2 [25],Active
same,inhibition,HepG2 [26],Dose-dependent effect
same,inhibition,HepG2 [27],Active
same,Activity,HepG2 [28],57.7%
same,Activity,HepG2 [29],37.35%
same,Activity,HepG2 [30],4.71%
same,Activity,HepG2 [31],0.24%
Nc1nc(N)c2ncn(C(NC(=O)OCCc3ccccn3)C(Cl)(Cl)Cl)c2n1 (stereo not drawn),IC50,MCF7,136 µM
same,IC50,A-375,300 µM
same,IC50,A549,270 µM
same,IC50,HepG2 [1],28.1 µM
same,IC50,HeLa,220 µM
same,IC50,OVCAR-3,30.9 µM
same,IC50,Caov-3 cell line,29.7 µM
